The source of these data is ChEMBL document CHEMBL1255259, “Phosphorothioate-modified oligodeoxynucleotides inhibit human cytomegalovirus replication by blocking virus entry” (Antimicrob Agents Chemother, 2008).

Molecules are shown by their SMILES. Activity calls are given as the source filed them. No cut-off for these calls is given here.

Data set [1] can be described thus: Cytotoxicity against HELF assessed as cell viability after 6 days by MTT assay. The settings on record: human, HELF cells. Type of data set: cell-based. An outline of the steps:
(§1)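 HELF exposed to rising ODN concentrations (up to 10 μM) for 6 days; viable cells measured by MTT. CC50 taken as concentration that cuts viability to 50%.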
For orientation: Formazan colour is commonly taken as a measure of viable cells.

A short description of data set [2]: Antimicrobial activity against Murine cytomegalovirus (strain Smith) infected in compound pretreated mouse NIH 3T3 cells assessed as inhibition of viral replication. The conditions noted are these: Murid betaherpesvirus 1, NIH3T3. Type of data set: functional, cell-based. An outline of the steps: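 NIH 3T3 pretreated 1 h with ODN, infected with MCMV Smith (MOI 1); ODN kept after 2 h adsorption at 37°C. Harvest at 6 days p.i., sonication, plaque assay on NIH 3T3; IC50 from plaque reduction. Means ± SD, three experiments.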

Data set [3] concerns Human alphaherpesvirus 1. Kind of data set: Antimicrobial activity against Human herpesvirus 1 infected in compound pretreated HELF assessed as inhibition of viral replication at 0.1 uM. The format is functional, organism-based. The method in brief: (§2)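 HELF pretreated with ODN (0.1 or 1 μM) 1 h before infection with a clinical HSV-1 isolate at MOI 0.1; ODN kept in medium after 2 h adsorption. Harvest at 48 h p.i., sonication, plaque titration on Vero cells. Means ± SD of three independent experiments.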

For data set [4], the system named is Human alphaherpesvirus 1. Kind of data set: Antimicrobial activity against Human herpesvirus 1 infected in compound pretreated HELF assessed as inhibition of viral replication at 1 uM. The format is functional, organism-based. The method in brief:
as §2

The test system of the next data set is unidentified adenovirus. Briefly: Antimicrobial activity against unidentified adenovirus infected in compound pretreated HELF assessed as inhibition of viral replication. Type of data set: functional, organism-based. The method in brief:
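HELF pretreated 1 h with ODN (0.1 or 1 μM), infected with an adenovirus clinical isolate (MOI 1); ODN kept after 2 h adsorption. Harvest at 4 days p.i., sonication, plaque titration on HELF. Means ± SD, three experiments.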

In data set [5] the test system is Vesicular stomatitis Indiana virus. Kind of data set: Antimicrobial activity against Vesicular stomatitis Indiana virus infected in compound pretreated HELF assessed as inhibition of viral replication. Type of data set: functional, organism-based. An outline of the steps:
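HELFs exposed to ODN (0.1 or 1 μM) for 1 h, then infected with VSV serotype Indiana at MOI 1 (2 h adsorption, 37°C). ODN kept in the medium until 48 h p.i. Cells and supernatants were pooled, sonicated and titrated by plaque assay on HELFs. Data are means ± standard deviations of three independent experiments, duplicate wells.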

Data set [6] deals with Human betaherpesvirus 5. Kind of data set: Antimicrobial activity against Human cytomegalovirus AD169 infected in HELF assessed as inhibition of viral replication at 0.1 uM measured after 6 days post-infection. Type of data set: functional, organism-based.
Data set [7] concerns Human betaherpesvirus 5. Kind of data set: Antimicrobial activity against Human cytomegalovirus AD169 infected in HELF assessed as inhibition of viral replication at 1 uM measured after 6 days post-infection. Type of data set: functional, organism-based.
The subject of data set [8] is Human betaherpesvirus 5. Briefly: Antimicrobial activity against Human herpesvirus 5 strain AD169 infected in HELF assessed as pp65 nuclear localization at 0.1 uM after 2 hrs […]. Type of data set: functional, organism-based.
Data set [9] deals with Human betaherpesvirus 5. Kind of data set: Antimicrobial activity against 0.1 uM compound pretreated Human cytomegalovirus AD169 infected in HELF assessed as reduction in viral titer at 4 degC. The format is functional, organism-based. An outline of the steps:
(§3)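 HCMV AD169 (10^4 PFU) incubated with ODN at 0.1 μM at 4 or 37°C for various times; samples then diluted to bring ODN below an antivirally active level; residual infectivity titrated by plaque assay on HELF. Means ± SD of three independent experiments.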

The test system of data set [10] is Human betaherpesvirus 5. Kind of data set: Antimicrobial activity against 0.1 uM compound pretreated Human cytomegalovirus AD169 infected in HELF assessed as reduction in viral titer 37 degC. Type of data set: functional, organism-based. An outline of the steps:
as §3

Data set [11] has as its system Human betaherpesvirus 5. Kind of data set: Antimicrobial activity against Human cytomegalovirus AD169 infected in 0.1 uM compound pretreated HELF assessed as inhibition of viral replication measured after 6 days post-infection. Type of data set: functional, organism-based. The method in brief: (§4)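 HELF pretreated with ODN 1 h before infection with HCMV AD169 (MOI 1); ODN kept in medium after 2 h adsorption at 37°C. At 6 days p.i., cells plus supernatants sonicated and titrated by plaque assay on HELF; plaques counted microscopically, expressed as PFU/ml (log10) or % of control. IC50/IC90 by linear regression; duplicate wells, three independent experiments, means ± SD.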

The test system of data set [12] is Human betaherpesvirus 5. Briefly: Antimicrobial activity against Human cytomegalovirus AD169 infected in 1 uM compound pretreated HELF assessed as inhibition of viral replication measured after 6 days post-infection. Type of data set: functional, organism-based. An outline of the steps: as §4
Data set [13] concerns Human betaherpesvirus 5. Kind of data set: Antimicrobial activity against Human cytomegalovirus AD169 infected in compound pretreated HELF assessed as inhibition of viral replication measured after 6 days post-infection. Type of data set: functional, organism-based. The settings on record: Human betaherpesvirus 5, AD169, HELF. The method in brief:
as §4

The nature of data set [14]: Cytotoxicity against HELF assessed as cell viability by MTT assay after 6 days at <=10 uM. Type of data set: cell-based. The conditions noted are these: human, 144 h. The method in brief:
as §1

Regarding `Cc1cn([C@H]2C[C@H](OP(O)(O)=S)[C@@H](COP(O)(=S)O[C@H]3C[C@H](n4cc(C)c(=O)[nH]c4=O)O[C@@H]3COP(O)(=S)O[C@H]3[C@@H](O)[C@H](n4ccc(N)nc4=O)O[C@@H]3COP(O)(=S)O[C@H]3[C@@H](O)[C@H](n4cnc5c(=O)[nH]c(N)nc54)O[C@@H]3COP(O)(=S)O[C@H]3C[C@H](n4cc(C)c(=O)[nH]c4=O)O[C@@H]3COP(O)(=S)O[C@H]3[C@@H](O)[C@H](n4cnc5c(=O)[nH]c(N)nc54)O[C@@H]3COP(O)(=S)O[C@H]3C[C@H](n4cc(C)c(=O)[nH]c4=O)O[C@@H]3COP(O)(=S)O[C@H]3C[C@H](n4cc(C)c(=O)[nH]c4=O)O[C@@H]3COP(O)(=S)O[C@H]3C[C@H](n4cc(C)c(=O)[nH]c4=O)O[C@@H]3COP(O)(=S)O[C@H]3C[C@H](n4cc(C)c(=O)[nH]c4=O)O[C@@H]3COP(O)(=S)O[C@H]3[C@@H](O)[C@H](n4ccc(N)nc4=O)O[C@@H]3COP(O)(=S)O[C@H]3[C@@H](O)[C@H](n4cnc5c(=O)[nH]c(N)nc54)O[C@@H]3COP(O)(=S)O[C@H]3C[C@H](n4cc(C)c(=O)[nH]c4=O)O[C@@H]3COP(O)(=S)O[C@H]3[C@@H](O)[C@H](n4cnc5c(=O)[nH]c(N)nc54)O[C@@H]3COP(O)(=S)O[C@H]3C[C@H](n4cc(C)c(=O)[nH]c4=O)O[C@@H]3COP(O)(=S)O[C@H]3C[C@H](n4cc(C)c(=O)[nH]c4=O)O[C@@H]3COP(O)(=S)O[C@H]3C[C@H](n4cc(C)c(=O)[nH]c4=O)O[C@@H]3COP(O)(=S)O[C@H]3C[C@H](n4cc(C)c(=O)[nH]c4=O)O[C@@H]3COP(O)(=S)O[C@H]3[C@@H](O)[C@H](n4ccc(N)nc4=O)O[C@@H]3COP(O)(=S)O[C@H]3[C@@H](O)[C@H](n4cnc5c(=O)[nH]c(N)nc54)O[C@@H]3COP(O)(=S)O[C@H]3C[C@H](n4cc(C)c(=O)[nH]c4=O)O[C@@H]3COP(O)(=S)O[C@H]3[C@@H](O)[C@H](n4ccc(N)nc4=O)O[C@@H]3COP(O)(=S)O[C@H]3[C@@H](O)[C@H](n4cnc5c(=O)[nH]c(N)nc54)O[C@@H]3COP(O)(=S)O[C@H]3C[C@H](n4cc(C)c(=O)[nH]c4=O)O[C@@H]3CO)O2)c(=O)[nH]c1=O` (stereo partly specified), the CC50 (in general, the concentration giving 50% cytotoxicity) at 144 h in data set [1] was > 10000 nM. For the same compound, the IC50 (in general, the concentration at which inhibition is half-maximal) in data set [2] amounted to 20 nM; with Human betaherpesvirus 5 [13], 30 nM. In addition, the inhibition result (with Human alphaherpesvirus 1 [3]; in the data set on Human alphaherpesvirus 1 [4]; in the data set on unidentified adenovirus; in data set [5]; in the data set with Human betaherpesvirus 5 [6]; in the data set with Human betaherpesvirus 5 [7]) was “inactive” each time. Moreover, the inhibition entry in the data set with Human betaherpesvirus 5 [9] and with Human betaherpesvirus 5 [10] was “inactive” throughout. Further, the inhibition result in the data set on Human betaherpesvirus 5 [8], in the data set with Human betaherpesvirus 5 [11] and in the data set with Human betaherpesvirus 5 [12] was “Active” in each case. Besides, the concentration for an effect of 90% (IC90) (in general, the concentration at which the effect reaches the 90% level) with Human betaherpesvirus 5 [13] worked out at 220 nM. In data set [14], the Activity entry is given as “Non-toxic”.
